Published values pooled from the literature.
Protocols differ between the studies behind these lines.
Target: Mitogen-activated protein kinase kinase kinase 12 (MAP3K12, Homo sapiens, UniProt Q12852)
One construct used (Q12852 1-859): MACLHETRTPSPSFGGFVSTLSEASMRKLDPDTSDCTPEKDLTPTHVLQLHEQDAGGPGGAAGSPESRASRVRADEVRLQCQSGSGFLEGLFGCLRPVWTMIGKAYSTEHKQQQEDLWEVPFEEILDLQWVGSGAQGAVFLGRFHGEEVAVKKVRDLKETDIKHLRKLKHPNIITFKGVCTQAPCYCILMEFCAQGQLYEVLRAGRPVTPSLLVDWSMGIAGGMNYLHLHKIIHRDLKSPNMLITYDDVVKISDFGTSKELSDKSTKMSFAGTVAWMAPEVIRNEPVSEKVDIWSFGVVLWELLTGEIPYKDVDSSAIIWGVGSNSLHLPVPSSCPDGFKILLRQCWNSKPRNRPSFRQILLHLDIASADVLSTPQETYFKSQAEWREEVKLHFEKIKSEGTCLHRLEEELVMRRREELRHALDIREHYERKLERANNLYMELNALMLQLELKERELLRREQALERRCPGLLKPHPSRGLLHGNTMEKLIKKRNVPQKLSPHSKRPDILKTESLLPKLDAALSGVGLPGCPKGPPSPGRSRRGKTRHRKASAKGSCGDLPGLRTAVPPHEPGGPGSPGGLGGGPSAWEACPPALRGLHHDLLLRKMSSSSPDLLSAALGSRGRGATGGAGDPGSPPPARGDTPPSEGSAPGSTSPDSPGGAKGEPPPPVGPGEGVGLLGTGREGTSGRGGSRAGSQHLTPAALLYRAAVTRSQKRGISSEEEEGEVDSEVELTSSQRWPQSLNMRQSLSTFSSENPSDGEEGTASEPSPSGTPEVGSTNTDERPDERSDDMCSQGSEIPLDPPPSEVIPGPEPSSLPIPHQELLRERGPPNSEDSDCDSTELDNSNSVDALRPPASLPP

For O=C(NS(=O)(=O)c1ccc(NCC2CCOCC2)c([N+](=O)[O-])c1)c1ccc(N2CCN(Cc3ccc(C(F)(F)F)cc3-c3ccc(Cl)cc3)CC2)cc1Oc1cnc2[nH]ccc2c1, the remaining binding was 100% (cell-free assay, competition with immobilised ligand; 1 µM).
The remaining binding of c1cnn2ncc(-c3ccnc(N4CCC45COC5)n3)c2c1 is reported as 74% (binding; 1 µM).
With COc1cnc(Nc2cccc(S(N)(=O)=O)c2)nc1N1CCN(c2ccccc2)CC1 the remaining binding was 72% (binding, competition with immobilised ligand; 1 µM).
O=C1CCc2cc(Nc3cc(OC4CCOCC4)c([N+](=O)[O-])cc3Cl)ccc2N1 has a remaining binding of 100% (cell-free assay, competition with immobilised ligand; 1 µM).
For CCN1CCN(Cc2ccc(C(=O)Nc3ccc(C)c(Oc4ccc5c(c4)CC(=O)N5)c3)cc2C(F)(F)F)CC1, the remaining binding was 100% (binding, competition with immobilised ligand; 1 µM).
The remaining binding of CN(C)c1nccc(-c2cnn3ncccc23)n1 is reported as 98% (binding; 1 µM).
The remaining binding of Cc1cc(-n2nc(Cc3cc(F)cc(C(F)(F)F)c3)nc2C)ccc1C(N)=O is reported as 100% (cell-free assay, competition with immobilised ligand; 1 µM).
With c1cncc(-c2cccc(Nc3nccc(NC4CCCCC4)n3)c2)c1 the remaining binding was 67% (binding, competition with immobilised ligand; 10 µM).
O=C(c1ccc(Nc2ncc(Cl)c(-c3ccc(Cl)s3)n2)cc1)N1CCC(N2CCCC2)CC1 gave a remaining binding of 7.8% (binding, competition with immobilised ligand; 1 µM).
The remaining binding of O=C(NCC1CCOCC1)c1n[nH]cc1NC(=O)c1c(F)cccc1F is reported as 85% (binding, competition with immobilised ligand; 1 µM).
For O=C(c1ccc(Nc2nccc(-c3cc4ccccc4s3)n2)cc1)N1CCC(N2CCCC2)CC1, the remaining binding was 28% (binding, competition with immobilised ligand; 1 µM).
The remaining binding of FC(F)(F)Oc1cccc(-c2cnc3ccc(-c4ccncc4)nn23)c1 is reported as 45% (cell-free assay, competition with immobilised ligand; 5 µM).
CN(C)c1nccc(-c2cnc3ncccn23)n1 gave a remaining binding of 67% (binding; 1 µM).
The remaining binding of O=C(Nc1cnc(Oc2ccc(F)cc2)nc1)N1CCc2ncccc2[C@@H]1c1ccc(F)cc1 is reported as 100% (cell-free assay, competition with immobilised ligand; 1 µM).
The remaining binding of F[C@@H]1CCN(c2nccc(-c3cnn4ncccc34)n2)C1 is reported as 100% (binding; 1 µM).
The remaining binding of O=C(c1ccc(Nc2ncc(Cl)c(-c3cc4ccccc4s3)n2)cc1)N1CCC(N2CCCC2)CC1 is reported as 6.9% (binding, competition with immobilised ligand; 1 µM).
CN(C)c1ncc(F)c(-c2cnn3ncccc23)n1 has a remaining binding of 72% (binding; 1 µM).
CC(=O)C1=C(C)N(c2cccc(C(F)(F)F)c2)C(=O)N[C@@H]1c1ccc(C#N)nc1 has a remaining binding of 86.8% (cell-free assay, competition with immobilised ligand; 1 µM).
With C[C@H]1CCN(c2nccc(-c3cnn4ncccc34)n2)C1 the remaining binding was 100% (binding; 1 µM).
For Cc1nc(N2CC[C@@H](O)C2)ncc1-c1cc(C(F)(F)F)cc2[nH]ncc12, the remaining binding was 99% (binding, competition with immobilised ligand; 1 µM).
